# Compound activity as filed in PubChem.
# Apaf-1 inh = inhibitors of human Apaf-1 apoptosome | O14727 | reconstituted apoptosome caspase-3 activity, DEVD-Rh110 fluorescence | inhibition, % at 20 µM | 330,000 compounds, 0.71% hits; active means inhibition of at least 40% at 20 µM;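 further: plate controls were DMSO wells for no effect and DEVD-CHO caspase inhibitor wells for full effect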
#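 System – cell-free apoptosome with Apaf-1, procaspase-3 and caspase-9 · Buffer or medium – pH 7.5 Hepes buffer with CHAPS, BSA, DTT · Also added – cytochrome c with DEVD-Rh110 · Times – 30 min compound preincubation, 50 min activation, room temperature · Technique – Rh110 fluorescence intensity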
# MEKK2mut PB1 HTS = signal of MEK5 binding to mutant human MEKK2 PB1 domain; percent response, % at 10 µM; bead flow cytometry, Alexa488-MEK5 binding to MEKK2 mutant; 290,000 compounds, 0.35% hits; AID 1530; in the data active means percent response above about 24%, passing the limit was not always enough
# MEKK3 PB1 HTS = modulators (inhibitors or enhancers) of MEK5 binding to human MEKK3 PB1 domain | AID 1529 | Q99759 | bead-based flow cytometry, Alexa488-MEK5 binding to MEKK3; actives lie on both sides; 0 = blocked by unlabeled MEK5, 100 = vehicle | 290,000 compounds, 1.4% hits | binding response (% of control), % at 10 µM;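 active means binding response more than 3 SD above or below the average of its plate-row segment, actives on both sides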;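 further: Alexa488 bead fluorescence after subtracting the streptavidin-only scavenger bead signal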
# UBC13 inh = human UBC13 polyubiquitination inhibition. P61088. UBC13 polyubiquitin chain formation, TR-FRET. inhibition, % at 20 µM. 330,000 compounds, 0.47% hits; in the data active means inhibition above about 45%, passing the limit was not always enough
# MEKK2 WT-MEK5 = raises or lowers MEK5 binding to wildtype human MEKK2 PB1 domain. binding response (% of control), % at 10 µM. 290,000 compounds, 1.1% hits. AID 1531. bead flow cytometry, Alexa488-MEK5 binding to MEKK2 WT; actives lie on both sides. Q9Y2U5; in the data active means binding response below about 67% or above about 130%
# PREPL inhibitor = inhibitors of human prolyl oligopeptidase-like enzyme PREPL. inhibition, % at 5.96 µM. recombinant PREPL, fluorescence polarization activity-based probe. 320,000 compounds, 0.68% hits. AID 2751. Q4J6C6; in the data active means inhibition above about 43%;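 further: 0% = enzyme with DMSO and 100% = wells lacking enzyme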
# Target sequence (Q4J6C6 whole entry, looked up): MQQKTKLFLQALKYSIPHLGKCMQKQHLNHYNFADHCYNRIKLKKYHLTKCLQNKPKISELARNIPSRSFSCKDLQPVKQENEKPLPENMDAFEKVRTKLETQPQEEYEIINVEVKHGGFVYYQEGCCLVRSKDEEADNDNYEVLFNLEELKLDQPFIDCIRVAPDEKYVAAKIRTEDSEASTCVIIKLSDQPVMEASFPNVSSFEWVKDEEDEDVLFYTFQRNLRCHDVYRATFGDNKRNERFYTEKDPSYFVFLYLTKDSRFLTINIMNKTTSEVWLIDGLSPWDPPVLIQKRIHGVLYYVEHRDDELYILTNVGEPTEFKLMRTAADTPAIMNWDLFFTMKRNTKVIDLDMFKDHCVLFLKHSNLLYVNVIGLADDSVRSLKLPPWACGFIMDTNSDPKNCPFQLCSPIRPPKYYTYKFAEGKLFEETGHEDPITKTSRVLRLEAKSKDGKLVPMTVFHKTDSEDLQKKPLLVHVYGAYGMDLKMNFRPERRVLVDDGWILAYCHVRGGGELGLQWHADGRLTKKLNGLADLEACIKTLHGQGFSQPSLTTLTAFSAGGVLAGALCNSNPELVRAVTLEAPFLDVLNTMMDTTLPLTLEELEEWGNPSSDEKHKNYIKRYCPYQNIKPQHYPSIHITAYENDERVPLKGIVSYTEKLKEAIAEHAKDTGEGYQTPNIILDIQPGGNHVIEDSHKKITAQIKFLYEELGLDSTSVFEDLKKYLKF
# MEKK2wt confirm = raises or lowers MEK5 binding to wildtype human MEKK2, retest | bead flow cytometry, Alexa488-MEK5 binding to MEKK2 WT; actives lie on both sides | 5,900 compounds, 2.4% hits | shares compounds with MEKK3 PB1 HTS | binding response (% of control), % at 10 µM; in the data active means binding response below about 16% or above about 210%; inactive means in between
# MEKK2mut-MEK5 = signal of MEK5 binding to mutant human MEKK2, retest; shares compounds with MEKK3 PB1 HTS; bead flow cytometry, Alexa488-MEK5 binding to MEKK2 mutant; percent response, % at 10 µM; 5,900 compounds, 2% hits; in the data active means percent response mostly above about 71%, no sharp cut-off; inactive means mostly below about 38%;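 further: higher means compound restores mutant binding toward wildtype level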
# MEKK3-MEK5 inh = MEKK3-MEK5 PB1 inhibition, single concentration confirmation. shares compounds with MEKK3 PB1 HTS. bead flow cytometry, Alexa488-MEK5 binding to MEKK3; hits give low values. binding response (% of control), % at 10 µM. 5,900 compounds, 1.8% hits;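 active means binding response below 72% of control, or above a set upper limit, though filed actives all read lower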;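 further: 100% = DMSO only wells and 0% = binding blocked by excess unlabeled MEK5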
# * hit, by the source's call; . = no result given; [ ] = another dose, or the depositor's remark. This is a sample that favours compounds with a hit; in the whole collection about 3.1% have one here.
SMILES,Apaf-1 inh,MEKK2mut PB1 HTS,MEKK3 PB1 HTS,UBC13 inh,MEKK2 WT-MEK5,PREPL inhibitor,MEKK2wt confirm,MEKK2mut-MEK5,MEKK3-MEK5 inh
Cc1ccc(C(=O)N2CCCC(C(F)(F)F)C2)cc1S(=O)(=O)N1CCCCC1 (centres undefined),13,.,.,1,.,7,.,.,.
CCCCN1C(=O)C2(OCCCO2)c2cccc(C)c21,7,3,98,-2,101,-2,.,.,.
CC1=N/C(=C\c2ccc([N+](=O)[O-])cc2)C(=O)N1c1ccc(Br)c(C)c1,1,-8,82*[inhibitor],-3,-2.0*,12,92,-5,101
O=[S@]1Oc2ccccc2-c2ccccc21,2,.,.,-3,.,0,.,.,.
COc1cccc2c1nc(C)c1cc(C)oc12,5,-6,83,3,92,1,.,.,.
C=CCNc1oc(COc2ccc(C)cc2)nc1C#N,-1,-3,92,2,93,-1,.,.,.
COc1ccc(Cl)cc1C(=O)Nn1c(-c2cccs2)nc2ccccc2c1=O,18,0,104,-6,104,-2,.,.,.
CCOC(=O)c1sc2nc(CSc3ccccc3)nc(NCCN(C)C)c2c1C,-3,40,110,12,176*,-60,145,32,104
COc1ccc2nc(C)cc(C(=O)O)c2c1,-1,7,106,6,105,10,.,.,.
COc1ccc(CCNC(=O)CC2SC(=NCCC(C)C)NC2=O)cc1OC (centres undefined),-9,0,150*,20,107,-6,102,4,103
O=C(NCc1ccc(N2CCCC2=O)cc1)Nc1cccc2ccccc12,-1,-9,1.0*[inhibitor],6,-1.0*[inhibitor],11,101,1,103
CC(C)CCN1CCN(Cc2coc3ccccc3c2=O)CC1CCO (centres undefined),-3,4,105,1,107,11,.,.,.
Cc1ccc(S(=O)(=O)N2CCN(CC(=O)N/N=C/C=C/c3ccccc3)CC2)cc1,12,0,138*,-8,106,-21,97,1,103
O=C(CN1CCN(CC(=O)Nc2ccccc2Cc2ccccc2)CC1)Nc1ccccc1Cl,23,-8,94,-4,92,0,.,.,.
c1ccc(CN2CCC(Nc3nc(-c4cccnc4)nc4ccccc34)CC2)cc1,11,16,102,-2,144*,-53,137,12,98
CCN(CC)S(=O)(=O)c1ccc(C)c(NC(=S)NNC(=O)C2CC2)c1,-1,-1,100,0,100,13,.,.,.
Cc1ccc(NC(=O)NN2CCN(C)CC2)cc1C,-5,6,104,-3,107,.,.,.,.
COc1ccc(C(=O)C[n+]2cccc3cc(C)ccc32)cc1,2,241*,97,-8,.,1,104,-5,99
CCOC(=O)c1c(NC(=O)C(=O)N/N=C/c2ccccc2O)sc2c1CCCCC2,-5,0,137*,-11,105,15,100,0,103
CCOC(=O)c1sc(N)c(C#N)c1CSc1nnc(C2CCCCC2)n1N,31,-20,0.0*[inhibitor],-3,-1.0*[inhibitor],17,98,2,103
CSc1ccc(-c2sc(Nc3ccccc3)n[n+]2-c2ccc(F)cc2)cc1,-2,28*,109,1,139*,6,128,12,111
CCn1c2ccccc2c2nc3cc(OC)c(OC)cc3nc21,11,-3,102,7,91,7,.,.,.
O=S(=O)(NC(=S)NC1CCCCC1)c1cccs1,-2,1,98,-2,99,11,.,.,.
C#CCOCCOCCOCCNc1nc(N2CCN(C(=O)CCCCCCCCCCNC(=O)[C@H](CO)n3cc(CCCSC)nn3)CC2)nc(N2CCN(C(=O)CCCCCCCCCCNC(=O)[C@@H]([C@H](C)O)n3cc(C)nn3)CC2)n1,32,.,.,11,.,8,.,.,.
CCn1c(=O)cc(SCC(=O)N2CCN(C)CC2)c2ccccc21,0,1,93,15,93,-4,.,.,.
SMILES,Apaf-1 inh,MEKK2mut PB1 HTS,MEKK3 PB1 HTS,UBC13 inh,MEKK2 WT-MEK5,PREPL inhibitor,MEKK2wt confirm,MEKK2mut-MEK5,MEKK3-MEK5 inh
CC(c1ccccc1)C1OCC(C[N+]2(C)CCCCC2)O1 (centres undefined),-7,-18,43*[inhibitor],6,47*[inhibitor],1,105,7,105
Cc1nnc(NC(=O)c2c(-c3ccccc3)noc2C)s1,8,0,97,0,101,7,.,.,.
NCCNC(=O)c1c(NC(=O)c2ccccc2)sc2c1CCCC2,10,30*,110,11,149*,33,137,12,105
CC1CCCN(CCCNC(=O)c2nn(C)c3c2CS(=O)(=O)c2ccccc2-3)C1 (centres undefined),31,4,102,-1,102,10,.,.,.
CCNC(=O)C1CCCN1C(=O)C(CCCN=C(N)N)NC(=O)C(CC(C)C)NC(=O)C(Cc1cn(Cc2ccccc2)cn1)NC(=O)C(Cc1ccc(O)cc1)NC(=O)C(CO)NC(=O)C(Cc1c[nH]c2ccccc12)NC(=O)C(Cc1cnc[nH]1)NC(=O)C1CCC(=O)N1 (centres undefined),5,5,100,13,115,24,.,.,.
COc1cccc(C(C(=O)NCc2ccco2)N(C(=O)Cn2nnc3ccccc32)C2CC2)c1OC (centres undefined),-2,-16,82*[inhibitor],-3,87,6,105,3,103
O=C1CCCc2c1[nH]c1c(Br)cccc21,8,5,106,-6,104,15,.,.,.
CCN(CC)c1ccc(NC(=O)c2cccnc2)cc1,9,13,110,-14,134*,0,96,-4,99
O=[N+]([O-])c1ccc(O)c(C=Nc2ccc3nc(-c4ccccc4)[nH]c3c2)c1,17,-3,93,-9,93,24,.,.,.
Cn1c(Cc2ccc3c(c2)OCO3)nnc1SCC(=O)NC(C)(C)C,-6,-12,65*[inhibitor],-3,64,1,104,-2,103
O/N=C1\CCCc2c1nc(-c1ccccc1F)n2O,-10,26,130*,-2,113,6,120,7,105
CC(Cc1ccccc1)NC(=O)/C=C/c1ccc([N+](=O)[O-])cc1 (centres undefined),2,1,150*,-24,108,6,101,-2,102
COc1cc(C)ccc1OCCOCCOc1ccccc1[N+](=O)[O-],7,3,102,6,104,-4,.,.,.
Nn1cnc2c(c1=O)C1(CCCCC1)Cc1ccccc1-2,23,0,141*,-1,106,-12,99,1,104
CCNC(=S)N1CCN(S(=O)(=O)c2cccc(C(F)(F)F)c2)CC1,-7,0,151*,6,110,9,105,1,103
